From ChEMBL document CHEMBL3352060, “Synthesis and SAR study of novel tricyclic pyrazoles as potent phosphodiesterase 10A inhibitors” (Eur J Med Chem, 2014)
pIC50: −log10 of the molar value.

What was measured:
[1] = target: T1, cAMP and cAMP-inhibited cGMP 3',5'-cyclic phosphodiesterase 10A (Homo sapiens, UniProt Q9Y233); assay: Inhibition of human PDE10A (amino acids 14 to 779) using [3H]-labelled cyclic nucleotide as substrate after 1 hr b beta counting
Outline: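 PDE10A expressed in baculovirus-infected Sf9 cells (27 °C, harvested at 72 h), lysed in Tris/MgCl2/triton buffer and partially purified on Q sepharose. Reactions contained enzyme sufficient to convert 20–25% of substrate, 50 mM HEPES pH 7.6, 10 mM MgCl2, 0.02% Tween20, 0.1 mg/ml BSA, 3H-cAMP at 5 nM final and varying inhibitor levels. Signal was counted by Microbeta, activity was normalized to an uninhibited control (100%), and IC50 values were derived.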

[2] = target: Dual specificity calcium/calmodulin-dependent 3',5'-cyclic nucleotide phosphodiesterase 1C (Homo sapiens) (UniProt Q14123); assay: Inhibition of PDE1C (unknown origin) at 10 uM
[3] = target: cGMP-dependent 3',5'-cyclic phosphodiesterase (Homo sapiens) (UniProt O00408); assay: Inhibition of PDE2A (unknown origin) at 10 uM
Sequence of cGMP-dependent 3',5'-cyclic phosphodiesterase (Homo sapiens) (O00408 whole entry): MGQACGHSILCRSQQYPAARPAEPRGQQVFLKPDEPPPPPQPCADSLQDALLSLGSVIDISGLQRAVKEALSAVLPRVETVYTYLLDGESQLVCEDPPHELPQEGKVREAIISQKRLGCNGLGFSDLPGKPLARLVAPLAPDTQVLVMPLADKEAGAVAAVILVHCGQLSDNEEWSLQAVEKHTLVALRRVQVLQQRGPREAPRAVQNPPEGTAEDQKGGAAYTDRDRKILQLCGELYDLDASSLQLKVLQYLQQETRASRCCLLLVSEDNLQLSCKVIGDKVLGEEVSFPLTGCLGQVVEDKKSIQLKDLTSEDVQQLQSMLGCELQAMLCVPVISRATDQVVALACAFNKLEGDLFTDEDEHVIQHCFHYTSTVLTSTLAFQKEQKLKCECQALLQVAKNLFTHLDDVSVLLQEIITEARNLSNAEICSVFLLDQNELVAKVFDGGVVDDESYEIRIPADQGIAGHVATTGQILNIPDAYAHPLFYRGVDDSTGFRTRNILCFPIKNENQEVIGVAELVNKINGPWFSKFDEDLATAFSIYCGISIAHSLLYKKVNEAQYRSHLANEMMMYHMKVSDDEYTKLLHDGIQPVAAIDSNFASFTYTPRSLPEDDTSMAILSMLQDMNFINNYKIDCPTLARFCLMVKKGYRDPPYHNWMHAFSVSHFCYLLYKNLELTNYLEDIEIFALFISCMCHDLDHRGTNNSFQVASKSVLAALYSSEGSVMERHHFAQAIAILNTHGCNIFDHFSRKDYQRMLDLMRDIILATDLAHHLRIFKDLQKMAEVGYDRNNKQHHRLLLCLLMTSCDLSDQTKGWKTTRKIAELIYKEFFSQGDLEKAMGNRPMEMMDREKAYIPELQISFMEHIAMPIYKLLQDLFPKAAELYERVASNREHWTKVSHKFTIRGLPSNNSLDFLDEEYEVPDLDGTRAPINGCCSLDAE

[4] = target: cGMP-inhibited 3',5'-cyclic phosphodiesterase 3A (Homo sapiens) (UniProt Q14432); assay: Inhibition of PDE3A (unknown origin) at 10 uM
Sequence of cGMP-inhibited 3',5'-cyclic phosphodiesterase 3A (Homo sapiens) (Q14432 whole entry): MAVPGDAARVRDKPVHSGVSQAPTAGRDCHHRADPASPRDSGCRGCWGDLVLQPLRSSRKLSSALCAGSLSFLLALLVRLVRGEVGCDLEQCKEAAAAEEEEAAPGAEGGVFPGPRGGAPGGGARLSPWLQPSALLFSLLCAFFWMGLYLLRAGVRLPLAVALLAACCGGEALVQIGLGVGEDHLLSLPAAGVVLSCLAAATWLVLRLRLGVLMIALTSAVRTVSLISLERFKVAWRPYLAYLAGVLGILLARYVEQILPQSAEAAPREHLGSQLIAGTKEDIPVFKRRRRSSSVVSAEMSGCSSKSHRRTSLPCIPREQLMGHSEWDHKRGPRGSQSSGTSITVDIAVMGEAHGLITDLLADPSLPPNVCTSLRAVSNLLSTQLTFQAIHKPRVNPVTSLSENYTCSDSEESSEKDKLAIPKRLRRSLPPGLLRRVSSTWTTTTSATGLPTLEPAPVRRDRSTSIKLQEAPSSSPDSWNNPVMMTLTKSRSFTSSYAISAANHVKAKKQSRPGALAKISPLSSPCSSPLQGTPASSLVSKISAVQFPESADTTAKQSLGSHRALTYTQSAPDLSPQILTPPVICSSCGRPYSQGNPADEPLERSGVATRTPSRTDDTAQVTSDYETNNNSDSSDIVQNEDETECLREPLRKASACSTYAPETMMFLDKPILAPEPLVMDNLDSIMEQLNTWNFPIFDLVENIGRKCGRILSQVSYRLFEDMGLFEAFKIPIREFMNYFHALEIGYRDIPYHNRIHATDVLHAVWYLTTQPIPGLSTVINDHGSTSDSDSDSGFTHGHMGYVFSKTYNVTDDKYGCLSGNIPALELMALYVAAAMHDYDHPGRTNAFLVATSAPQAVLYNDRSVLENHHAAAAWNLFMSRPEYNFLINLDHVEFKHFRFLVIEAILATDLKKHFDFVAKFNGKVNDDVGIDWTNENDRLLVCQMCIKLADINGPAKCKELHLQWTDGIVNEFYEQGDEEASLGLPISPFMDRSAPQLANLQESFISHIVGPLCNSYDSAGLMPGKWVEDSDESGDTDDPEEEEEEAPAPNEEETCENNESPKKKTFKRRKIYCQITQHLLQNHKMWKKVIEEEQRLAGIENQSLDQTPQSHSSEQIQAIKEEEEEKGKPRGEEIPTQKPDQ

[5] = target: 3',5'-cyclic-AMP phosphodiesterase 4D (Homo sapiens) (UniProt Q08499); assay: Inhibition of PDE4D (unknown origin) at 10 uM
[6] = target: cGMP-specific 3',5'-cyclic phosphodiesterase (Homo sapiens) (UniProt O76074); assay: Inhibition of PDE5A (unknown origin) at 10 uM
[7] = target: 3',5'-cyclic-AMP phosphodiesterase 7B (Homo sapiens) (UniProt Q9NP56); assay: Inhibition of PDE7B (unknown origin) at 10 uM
Sequence of 3',5'-cyclic-AMP phosphodiesterase 7B (Homo sapiens) (Q9NP56 whole entry): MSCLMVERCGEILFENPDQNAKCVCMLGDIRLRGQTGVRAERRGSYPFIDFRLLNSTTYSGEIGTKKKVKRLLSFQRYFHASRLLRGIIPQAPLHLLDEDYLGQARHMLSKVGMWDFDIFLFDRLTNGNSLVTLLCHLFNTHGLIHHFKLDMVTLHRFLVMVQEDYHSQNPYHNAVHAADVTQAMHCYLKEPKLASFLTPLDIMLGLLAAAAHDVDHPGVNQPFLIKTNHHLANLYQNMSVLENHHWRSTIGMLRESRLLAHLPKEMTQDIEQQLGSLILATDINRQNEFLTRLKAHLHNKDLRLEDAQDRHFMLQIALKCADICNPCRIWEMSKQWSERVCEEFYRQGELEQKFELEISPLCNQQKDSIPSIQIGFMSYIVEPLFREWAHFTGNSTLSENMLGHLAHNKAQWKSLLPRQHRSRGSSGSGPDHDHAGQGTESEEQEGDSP

[8] = target: High affinity cAMP-specific and IBMX-insensitive 3',5'-cyclic phosphodiesterase 8A (Homo sapiens) (UniProt O60658); assay: Inhibition of PDE8A (unknown origin) at 10 uM
[9] = target: High affinity cGMP-specific 3',5'-cyclic phosphodiesterase 9A (Homo sapiens) (UniProt O76083); assay: Inhibition of PDE9A (unknown origin) at 10 uM
[10] = target: T1, cAMP and cAMP-inhibited cGMP 3',5'-cyclic phosphodiesterase 10A; assay: Inhibition of PDE10A (unknown origin) at 2 uM
[11] = target: Dual 3',5'-cyclic-AMP and -GMP phosphodiesterase 11A (Homo sapiens) (UniProt Q9HCR9); assay: Inhibition of PDE11A (unknown origin) at 10 uM
Sequence of Dual 3',5'-cyclic-AMP and -GMP phosphodiesterase 11A (Homo sapiens) (Q9HCR9 whole entry, looked up): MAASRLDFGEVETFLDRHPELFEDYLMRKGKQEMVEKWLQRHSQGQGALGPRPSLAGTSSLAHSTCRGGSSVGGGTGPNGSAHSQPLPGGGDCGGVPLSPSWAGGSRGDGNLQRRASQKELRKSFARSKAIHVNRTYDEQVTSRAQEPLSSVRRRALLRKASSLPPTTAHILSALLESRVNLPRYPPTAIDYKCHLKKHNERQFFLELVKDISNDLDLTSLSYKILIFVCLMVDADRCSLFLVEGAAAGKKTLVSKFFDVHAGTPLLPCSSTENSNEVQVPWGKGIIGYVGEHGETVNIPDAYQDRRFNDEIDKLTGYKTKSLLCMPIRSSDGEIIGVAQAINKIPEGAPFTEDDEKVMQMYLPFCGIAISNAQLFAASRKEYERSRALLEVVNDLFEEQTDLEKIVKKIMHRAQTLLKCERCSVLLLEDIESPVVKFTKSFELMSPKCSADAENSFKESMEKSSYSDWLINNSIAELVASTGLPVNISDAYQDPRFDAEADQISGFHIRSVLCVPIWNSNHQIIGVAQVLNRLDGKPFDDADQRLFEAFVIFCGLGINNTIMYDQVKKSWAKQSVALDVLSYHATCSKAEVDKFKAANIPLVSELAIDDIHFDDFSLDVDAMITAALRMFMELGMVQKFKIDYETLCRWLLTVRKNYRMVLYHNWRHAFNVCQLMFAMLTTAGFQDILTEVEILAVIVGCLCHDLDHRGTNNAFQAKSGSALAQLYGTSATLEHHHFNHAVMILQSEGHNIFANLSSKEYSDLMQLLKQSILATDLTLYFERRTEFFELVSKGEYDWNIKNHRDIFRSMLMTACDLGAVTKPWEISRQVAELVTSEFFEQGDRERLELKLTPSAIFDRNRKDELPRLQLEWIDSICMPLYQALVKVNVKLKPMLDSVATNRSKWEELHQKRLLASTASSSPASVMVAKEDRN

[12] = target: T1, cAMP and cAMP-inhibited cGMP 3',5'-cyclic phosphodiesterase 10A; assay: Inhibition of PDE10A (unknown origin) at 10 uM
[13] = target: Dual 3',5'-cyclic-AMP and -GMP phosphodiesterase 11A (Homo sapiens) (UniProt Q9HCR9); assay: Inhibition of PDE11A (unknown origin) at 2 uM
MDCK = assay: Apparent permeability across apical to basolateral side in MDCK cells expressing MDR1 (unknown origin); parameters: unit not given here; conditions: dog

T1 sequence (Q9Y233 whole entry, the tested form may be a part): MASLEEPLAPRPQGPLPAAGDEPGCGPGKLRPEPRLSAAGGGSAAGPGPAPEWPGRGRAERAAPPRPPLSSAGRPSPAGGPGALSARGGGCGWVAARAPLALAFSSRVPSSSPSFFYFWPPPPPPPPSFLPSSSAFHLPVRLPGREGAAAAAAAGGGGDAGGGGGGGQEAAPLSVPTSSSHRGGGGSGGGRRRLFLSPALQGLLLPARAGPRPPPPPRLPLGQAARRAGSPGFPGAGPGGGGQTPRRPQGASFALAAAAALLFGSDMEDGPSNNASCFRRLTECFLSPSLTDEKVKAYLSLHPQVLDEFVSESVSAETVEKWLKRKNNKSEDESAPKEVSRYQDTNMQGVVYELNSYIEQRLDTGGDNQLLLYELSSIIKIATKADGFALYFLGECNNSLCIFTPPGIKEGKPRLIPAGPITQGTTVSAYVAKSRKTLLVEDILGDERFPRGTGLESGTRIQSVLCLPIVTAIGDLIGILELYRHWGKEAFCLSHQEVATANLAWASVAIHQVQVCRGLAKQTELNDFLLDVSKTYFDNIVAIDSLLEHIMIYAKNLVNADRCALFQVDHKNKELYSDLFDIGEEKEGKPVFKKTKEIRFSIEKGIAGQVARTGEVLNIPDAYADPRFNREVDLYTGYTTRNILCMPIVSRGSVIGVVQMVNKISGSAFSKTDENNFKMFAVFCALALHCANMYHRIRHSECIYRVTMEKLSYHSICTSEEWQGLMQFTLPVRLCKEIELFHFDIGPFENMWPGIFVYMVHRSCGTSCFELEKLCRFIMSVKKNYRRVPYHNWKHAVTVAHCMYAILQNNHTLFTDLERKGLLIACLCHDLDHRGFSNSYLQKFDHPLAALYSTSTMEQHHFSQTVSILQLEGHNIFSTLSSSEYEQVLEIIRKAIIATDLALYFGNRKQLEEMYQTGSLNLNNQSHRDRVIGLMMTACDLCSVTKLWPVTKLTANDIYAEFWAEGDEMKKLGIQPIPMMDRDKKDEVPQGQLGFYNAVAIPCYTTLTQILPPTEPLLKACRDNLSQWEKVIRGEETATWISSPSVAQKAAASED

| SMILES | pIC50 [1] | inhibition [2] [%] | inhibition [3] [%] | inhibition [4] [%] | inhibition [5] [%] | inhibition [6] [%] | inhibition [7] [%] | inhibition [8] [%] | inhibition [9] [%] | inhibition [10] [%] | inhibition [11] [%] | inhibition [12] [%] | inhibition [13] [%] | Papp A-B (MDCK) |
| --- | --- | --- | --- | --- | --- | --- | --- | --- | --- | --- | --- | --- | --- | --- |
| CCOC(=O)c1cc2c3cccnc3cc(CCc3nc(-c4ccccc4)cn3C)n2n1 | 6.66 |  | 44 | 13 | 45 | 13 | -4 | 46 | 20 | 88 | 7 |  |  |  |
| Cn1cc(-c2ccccc2)nc1CCc1cc2ncccc2c2cc(C(F)(F)F)nn12 | 6.72 | -3 | 13 | 28 | 44 | 33 | 41 | 31 | 8 |  |  | 101 | 25 | 3.1 |
| Cc1cc2c3ccccc3cc(CCc3nc(-c4ccccc4)cn3C)n2n1 | 6.05 | -1 | 14 | 20 | 12 |  | 13 | 17 |  |  |  | 72 | 13 | 3.1 |
| COCc1cc2c3cccnc3cc(CCc3nc(-c4ccccc4)cn3C)n2n1 | 7.38 | 7 | 69 | 51 | 58 | 38 | 47 | 29 | 15 |  |  | 106 | 70 | 17.8 |
| Cc1cc2c3cnccc3cc(CCc3nc(-c4ccccc4)cn3C)n2n1 | 7.26 | 11 | 20 | 13 | 25 | 15 | 41 | 25 | 53 | 100 | 7 |  |  |  |
| Cc1cc2c3ccccc3cc(CCc3nc4ccccc4n3C)n2n1 | 6.00 | -7 | 8 | 15 | 11 | 20 | 11 | 36 | 10 |  |  | 77 | 12 | 1.1 |

More lines, now with the values ahead:

| pIC50 [1] | inhibition [2] [%] | inhibition [3] [%] | inhibition [4] [%] | inhibition [5] [%] | inhibition [6] [%] | inhibition [7] [%] | inhibition [8] [%] | inhibition [9] [%] | inhibition [10] [%] | inhibition [11] [%] | inhibition [12] [%] | inhibition [13] [%] | Papp A-B (MDCK) | SMILES |
| --- | --- | --- | --- | --- | --- | --- | --- | --- | --- | --- | --- | --- | --- | --- |
| 7.40 | 15 | 28 | 5 | 38 | 35 | 18 | 16 | 5 | 102 | 34 |  |  |  | Cc1cc2c3cccnc3cc(CCc3nc(-c4ccccc4)cn3C)n2n1 |
| 5.89 | 27 | 20 | 1 | 24 | 38 | 17 | -6 | -2 | 73 | 10 |  |  |  | CCOC(=O)c1cc2c3cccnc3cc(CCc3nc4ccccc4n3C)n2n1 |
| 6.77 | 28 | 55 | 16 | 23 | 67 | 27 | 13 | 21 | 93 | 43 |  |  |  | Cc1cc2c3cccnc3cc(CCc3nc4ccccc4n3C)n2n1 |
| 6.32 | 10 | 54 | 30 | 15 | 39 | -3 | 46 | 15 | 79 | 1 |  |  |  | Cc1cc2c3cnccc3cc(CCc3nc4ccccc4n3C)n2n1 |
| 7.40 | 24 | 17 | 49 | 68 | 59 | 53 | 37 | 12 |  |  | 102 | 37 | 11.7 | Cc1cc2c3ccncc3cc(CCc3nc(-c4ccccc4)cn3C)n2n1 |
